Compound activity from PubChem.
PKD1 kinase inh: inhibitors of human PKD1 kinase | inhibition, % (no concentration beside the values) | Q15139 | actives 0.056% (n = 200,000) | PKD1 kinase fluorescence polarization assay
GSH fluor: GSH bead compound fluorescence profile | AID 1776 | actives 0.25% (n = 190,000) | fluorescence (KMESF) at 10 µM | GSH beads flow cytometry, compound fluorescence 488/530 nm; hits give high values; in the data active = fluorescence above about 89;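 note: glutathione beads carrying GST-tagged Bcl family fusion proteins plus one bare bead set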
L major viab: Leishmania major promastigote growth inhibition; Leishmania major promastigotes, resazurin fluorescence viability; inhibition, % at 10 µM; actives 9% (n = 200,000); AID 1063;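 note: promastigotes grown with compound for 44 hours at 28 °C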
ABCB1 block: inhibitors of human ABCB1 transporter, ABCG2 counter-screen; P08183; CCRF-Adr cells, JC-1 efflux, flow cytometry; inhibition, % at 6.6 µM; actives 0.067% (n = 190,000); AID 1326; in the data active = inhibition above about 40%;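 note: higher value means more JC-1 retained so stronger ABCB1 efflux block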
Avidin fluor: compound fluoresces at 488/530 nm on avidin beads | actives 0.38% (n = 220,000) | compound fluorescence 488/530 nm, flow cytometry; hits give high values | fluorescence (KMESF) at 10 µM; in the data active = fluorescence above about 47
ABCG2 block: inhibitors of human ABCG2 transporter, ABCB1 counter-screen; Q9UNQ0; IgMXP3 cells, JC-1 efflux, flow cytometry; inhibition, % at 6.6 µM; actives 0.1% (n = 190,000); AID 1325;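 active = inhibition above 80%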
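System: two drug-resistant human cell lines, ABCG2 and ABCB1; controls: nicardipine high and DMSO low controls; times: 10 min exposure at 25 °C with rotation, no wash; detection: flow cytometry of retained JC-1 fluorescence; read-out basis: percent efflux inhibition, scaled nicardipine 100% to DMSO 0%; doses: one concentration, 6.6 µM final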
Hits are given with their value; i = inactive; nt = no result shown. The full list was thinned out, with hits kept by preference. Cut-off read from the data, not from the text of the source, unless noted: active = inhibition above about 50%; inactive = the rest.

SMILES | PKD1 kinase inh | GSH fluor | L major viab | ABCB1 block | Avidin fluor | ABCG2 block
CCN(CC)S(=O)(=O)c1ccc(OC)c(NC(=S)Nc2ccc(C)c(C)c2)c1 | i | i | 62 | i | i | i
O=C(CC(NC(=O)C(F)(F)F)c1ccccc1)Nc1nnc(CCc2ccccc2)s1 (centres undefined) | i | i | i | i | i | i
CN1CCCN(c2ccc([N+](=O)[O-])cc2)CC1 | i | i | i | i | i | i
O=C(Nc1ccc(OC(F)(F)F)cc1)Nc1cccnc1 | nt | nt | nt | nt | i | nt
C#Cc1ccc([C@@H]2C=C(C(=O)OCC=C)O[C@H](OCc3ccc(CO)cc3)C2)cc1 | i | i | i | i | i | i
O=C(/C=C/c1ccccc1)NC(=S)Nc1ccccc1C(=O)NC1CCCCC1 | i | i | 99.5 | i | i | i
OC(COc1ccc2ccccc2c1Cl)CN1CCOCC1 (centres undefined) | i | i | 92 | i | i | i
O=C(N/N=C/c1ccccn1)c1ccc(Br)cc1 | i | i | 97 | i | i | i
Cc1ccc2c(CC(=O)NNC(=O)c3ccccc3)coc2c1 | i | i | 55 | i | i | i
Cc1cc(=O)[nH]c(SCC(=O)Nc2cccc3ccccc23)c1C#N | i | i | i | i | 132 | i
CCOC(=O)C1(Cc2ccccc2Cl)CCN(C(=O)CCn2ccnc2C)CC1 | i | i | 99.7 | i | i | i
Cc1c(N=Cc2cccs2)c(=O)n(-c2ccccc2)n1C | i | i | i | i | i | i
COC(=O)[C@@]1(Cc2ccc(OC)cc2)[C@H]2c3cc(C(=O)N4CCCC4)n(CCSCCO)c3C[C@H]2CN1C(=O)c1ccccc1 | i | i | 51 | i | i | i
Cc1cc(C)c(S(=O)(=O)NCCc2ccccc2)c(C)c1 | i | i | i | i | i | i
Cc1cc(Cl)cc(Br)c1OCCCCn1cncn1 | i | i | 93 | i | i | i
Cc1nc(NCCCN2CCOCC2)c2oc3ccccc3c2n1 | i | i | 97.4 | i | i | i
Oc1c(N=NC(=S)Nc2ccccc2F)c2ccccc2n1Cc1cccc(Cl)c1 | i | i | 83.0 | i | i | i
CC(Cc1cccs1)NC(=O)Nc1ccc(Cl)c(Cl)c1 (centres undefined) | i | i | 61.4 | i | i | i
COc1ccc(S(=O)(=O)N2CCOC2CNC(=O)C(=O)NCCc2c[nH]c3ccccc23)cc1C (centres undefined) | i | i | i | i | i | i
CCN(CC)CCCNC(=O)c1cc(-c2ccc(O)cc2)on1 | i | i | i | i | i | i
CC(Oc1ccccc1)C(=O)NNS(=O)(=O)c1ccc([N+](=O)[O-])cc1 (centres undefined) | i | i | i | i | i | i
CCOC(=O)CSc1n[nH]c(NC(=O)NC(C)C)n1 | i | i | i | i | i | i
Cc1ccc(NC(=O)C(NS(=O)(=O)c2cccc3nsnc23)C(C)C)nc1 (centres undefined) | i | i | i | i | i | i
COc1ccc(-c2csc(-c3[nH]cnc3N)n2)cc1 | i | i | 96.2 | i | i | i
Cc1cc(C(=O)NCc2ccco2)c2ccccc2n1 | i | i | i | i | i | i
SMILES | PKD1 kinase inh | GSH fluor | L major viab | ABCB1 block | Avidin fluor | ABCG2 block
Cc1ccc(C(=O)CC2SC(N)=NC2=O)cc1 (centres undefined) | i | i | i | i | i | i
CC(=O)c1cccc(NC(=O)Cc2ccc3c(c2)CCCC3)c1 | i | i | 81 | i | i | i
C=CCC1(NC(C)c2ccccc2)CCCCC1 (centres undefined) | i | i | 56.6 | i | i | i
O=C(Nc1cccc(Cl)c1)N(CCN1CCOCC1)Cc1ccccc1F | i | i | i | i | i | i
COc1ccc(C[C@H]2CN3C(=NC[C@H]3Cc3ccccc3)N2CCNC(=O)CCC2CCCCC2)cc1 | i | i | 76 | i | i | i
NC(=O)c1ccccc1NC(=O)Nc1cccc(Cl)c1Cl | i | i | 64.8 | i | i | i
COc1cccc(CNC(=O)C(c2ccc(Cl)cc2)C(C)C)c1 (centres undefined) | i | i | 57 | i | i | i
O=C(CN1CCN(c2ccc(F)cc2)CC1)N1CCC(Cc2ccccc2)CC1 | i | i | 87.5 | i | i | i
CCc1ccc(-c2c(C)sc(NC(=O)C3CCC3)c2C#N)cc1 | i | i | 50 | i | i | i
CN(CCC#N)C(=O)COC(=O)c1ccc(Cl)c(S(=O)(=O)N(C)c2ccccc2)c1 | i | i | i | i | i | i
O=C(COC(=O)c1ccccc1O)Nc1cccnc1Cl | i | i | i | i | i | i
Cc1ccc(OCc2ccc(C(=O)Nc3c(C)nn(Cc4c(F)c(F)c(F)c(F)c4F)c3C)o2)c([N+](=O)[O-])c1 | i | i | 91.6 | i | i | i
O=C(NCCNC(=O)c1ccco1)c1ccc(F)cc1 | i | i | i | i | i | i
CC(=O)Nc1ccc(S(=O)(=O)NCCC(=O)Nc2ccc(C)c(Cl)c2)cc1 | i | i | i | i | i | i
O=C(CC(c1ccccc1)c1cc(Br)ccc1O)NCc1ccco1 (centres undefined) | i | i | 99 | i | i | i
COc1ccc(C(=O)Nn2c(SCc3ccc([N+](=O)[O-])cc3)nc3ccccc3c2=O)cc1 | i | i | i | i | i | i
CN(c1ccccc1)S(=O)(=O)c1cccc(NC(=O)CSc2nncn2C)c1 | i | i | 57.1 | i | i | i
CCOC(=O)C1(Cc2ccc(Cl)cc2)CCN(Cc2nccn2CC)CC1 | i | i | 79.2 | i | i | i
CCOC(=O)c1nc2c(ccc3ccccc32)cc1C | nt | nt | nt | nt | i | nt
c1ccc(-c2ccccc2OCCCN2CCOCC2)cc1 | i | i | i | i | i | i
Cc1nc(C)c(C(=O)Nc2ccc(Oc3ccccc3)cc2)o1 | i | i | 76.2 | i | i | i
COc1ccc(-c2nnc(SCC(=O)Nc3cc(F)ccc3C)o2)cc1 | i | i | i | i | 116 | i
Cc1ccc(Nc2nc(CSc3nnc(-c4ccc(F)cc4)n3C)cs2)cc1 | i | i | 81 | i | i | i
Cn1c(O)c(/C=N/Nc2ccccc2)c(=O)n(C)c1=O | i | i | 86 | i | i | i
COc1cc(CNCc2ccccn2)ccc1OCc1c(Cl)cccc1Cl | i | i | 100 | i | i | i
CNC(=S)NNc1nncc2ccccc12 | i | i | i | i | i | i
Cc1cccn2c(=O)c3cc(C(=O)N(C)C)n(C)c3nc12 | i | i | 87 | i | i | i
O=C(CN1CCN(C(c2ccccc2)c2ccccc2)CC1)N1CCN(c2ccccc2)CC1 | nt | nt | nt | nt | i | nt
O=C(CN1CCCCC1)N1N=C(c2cccs2)CC1c1cccs1 (centres undefined) | i | i | i | i | i | i
